One assay relates to HCT-116. The experiment in a line: Induction of caspase 8 cleavage in human HCT116 cells at 30 uM after 48 hrs in presence of caspase 8 inhibitor z-IETD-FMK by Western blot analysis. In kind it is functional, cell-based. The gist of the method: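 HCT116 cells were cultured 48 h with 30 μM compound, with or without 20 μM z-IETD-FMK. Lysates were made in SDS loading buffer and 10–30 μg protein was resolved by 6–15% SDS-PAGE and transferred to PVDF. Blots were probed for cleaved caspase-8, beclin 1, cleaved beclin 1 and LC3-II, and detected by ECL.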

In a further assay the test system is Mus musculus. The assay can be described thus: Inhibition of Ki-67 expression in human HCT116 cells xenografted in BALB/c-nu mouse at 2.5 to 5 mg/kg, ip administered three times per week for 28 days measured post dosing by hematoxylin staining based inverted phase-contrast microscopy. The assay is classed as functional, organism-based. Put shortly:
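Day-28 xenograft tumors were fixed in 4% paraformaldehyde, paraffin-embedded and serially sectioned. Sections were deparaffinized, rehydrated, antigen-retrieved and immunostained for Ki-67 with HRP detection, then counterstained with hematoxylin. Slides were viewed by inverted phase-contrast microscopy at 200×.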

One molecule from ChEMBL document CHEMBL4477197, “Antitumor Activity of Spicatoside A by Modulation of Autophagy and Apoptosis in Human Colorectal Cancer Cells” (J Nat Prod, 2016) can be followed below.

Each structure is given as a SMILES string. Calls of active or inactive are those of the source. No cut-off for these calls is given here.

As to `C[C@H]1CC[C@@]2(OC1)O[C@H]1C[C@H]3[C@@H]4CC=C5C[C@@H](O)C[C@@H](O[C@@H]6O[C@H](C)[C@H](O)[C@H](O[C@@H]7OC[C@@H](O)[C@H](O)[C@H]7O)[C@H]6O[C@@H]6O[C@H](CO)[C@@H](O)[C@H](O)[C@H]6O)[C@]5(C)[C@H]4CC[C@]3(C)[C@H]1[C@@H]2C`, the outcome in the assay with HCT-116 was inactive. For the same molecule, the inhibition result in the assay with Mus musculus is “Active”.
